Source: BindingDB's records for doi:10.1016/j.bmcl.2004.04.085 (Merck Sharp & Dohme Research Laboratories, 2004)

Legend:
[1] = biological target: T1, Gamma-aminobutyric acid receptor subunit alpha-3/beta-3/gamma-2 (Homo sapiens, UniProt P34903+P18507+P28472); experiment: In vitro binding affinity against Gamma-aminobutyric acid A receptor, alpha 3 expressed in L(tk) cells by displacement of [3H]Ro-151788
T1 sequence (P34903 whole entry): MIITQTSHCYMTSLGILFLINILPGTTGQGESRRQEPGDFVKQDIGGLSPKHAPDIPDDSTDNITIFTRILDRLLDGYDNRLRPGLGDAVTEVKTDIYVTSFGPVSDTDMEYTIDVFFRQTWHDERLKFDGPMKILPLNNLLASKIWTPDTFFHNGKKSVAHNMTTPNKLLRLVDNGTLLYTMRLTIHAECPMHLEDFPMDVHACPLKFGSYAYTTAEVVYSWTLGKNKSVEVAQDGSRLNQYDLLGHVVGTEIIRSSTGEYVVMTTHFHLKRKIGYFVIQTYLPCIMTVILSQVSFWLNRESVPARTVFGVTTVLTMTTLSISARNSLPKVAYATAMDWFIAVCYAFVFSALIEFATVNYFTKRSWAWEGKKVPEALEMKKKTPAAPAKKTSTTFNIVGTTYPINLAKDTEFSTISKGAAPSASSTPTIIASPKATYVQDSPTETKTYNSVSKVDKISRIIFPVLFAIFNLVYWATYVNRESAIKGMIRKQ
T1 sequence (P18507 whole entry): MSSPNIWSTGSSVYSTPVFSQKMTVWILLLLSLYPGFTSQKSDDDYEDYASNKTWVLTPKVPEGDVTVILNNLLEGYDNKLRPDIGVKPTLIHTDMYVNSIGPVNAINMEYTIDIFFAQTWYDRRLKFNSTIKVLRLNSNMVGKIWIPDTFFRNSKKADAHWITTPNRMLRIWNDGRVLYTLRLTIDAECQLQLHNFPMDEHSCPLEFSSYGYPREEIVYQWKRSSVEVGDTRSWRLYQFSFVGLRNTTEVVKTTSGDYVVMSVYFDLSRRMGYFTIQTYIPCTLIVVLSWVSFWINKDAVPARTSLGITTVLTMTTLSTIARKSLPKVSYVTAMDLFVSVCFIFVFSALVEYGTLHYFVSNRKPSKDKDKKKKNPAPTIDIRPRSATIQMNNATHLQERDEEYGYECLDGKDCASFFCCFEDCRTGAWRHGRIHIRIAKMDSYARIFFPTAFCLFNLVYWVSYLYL
T1 sequence (P28472 whole entry): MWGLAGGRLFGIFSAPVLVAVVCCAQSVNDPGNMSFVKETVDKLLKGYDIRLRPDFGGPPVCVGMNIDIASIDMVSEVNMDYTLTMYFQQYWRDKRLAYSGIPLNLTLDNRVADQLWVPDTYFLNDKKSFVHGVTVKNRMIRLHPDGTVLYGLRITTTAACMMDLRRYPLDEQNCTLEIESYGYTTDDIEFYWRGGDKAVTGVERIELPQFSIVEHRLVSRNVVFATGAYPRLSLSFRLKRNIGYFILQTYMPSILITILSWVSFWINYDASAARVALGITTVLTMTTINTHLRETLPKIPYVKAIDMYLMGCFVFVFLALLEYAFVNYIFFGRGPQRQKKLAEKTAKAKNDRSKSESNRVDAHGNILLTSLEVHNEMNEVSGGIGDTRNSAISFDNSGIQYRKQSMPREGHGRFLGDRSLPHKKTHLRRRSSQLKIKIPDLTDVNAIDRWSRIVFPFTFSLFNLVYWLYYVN
In short: (§1)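 Binding to cloned human α1β3γ2, α2β3γ2 or α3β3γ2 receptors stably expressed in L(tk-) cells, measured as displacement of [3H]Ro15-1788; means ± SEM, n = 3-7.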

[2] = biological target: T2, Gamma-aminobutyric acid receptor subunit alpha-1/beta-3/gamma-2 (Homo sapiens, UniProt P14867+P18507+P28472); experiment: In vitro binding affinity against gamma-aminobutyric acid A receptor, alpha 1 expressed in L(tk) cells by displacement of [3H]Ro-151788; in short: as §1
T2 sequence (P14867 whole entry): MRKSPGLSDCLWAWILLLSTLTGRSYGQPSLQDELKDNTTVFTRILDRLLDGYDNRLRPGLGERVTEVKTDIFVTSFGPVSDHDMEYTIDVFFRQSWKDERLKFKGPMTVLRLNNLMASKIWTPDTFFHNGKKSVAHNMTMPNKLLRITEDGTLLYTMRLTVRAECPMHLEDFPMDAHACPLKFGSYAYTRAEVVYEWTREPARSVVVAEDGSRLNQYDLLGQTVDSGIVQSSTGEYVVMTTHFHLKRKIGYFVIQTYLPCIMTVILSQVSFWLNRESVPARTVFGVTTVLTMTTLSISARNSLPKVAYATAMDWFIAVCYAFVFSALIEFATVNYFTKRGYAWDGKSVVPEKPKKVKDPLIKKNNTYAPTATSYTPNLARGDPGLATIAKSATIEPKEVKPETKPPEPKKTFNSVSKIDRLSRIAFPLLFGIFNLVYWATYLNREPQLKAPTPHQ
T2 sequence (P18507 whole entry): T1 sequence (P18507 whole entry)
T2 sequence (P28472 whole entry): T1 sequence (P28472 whole entry)

[3] = biological target: T1, Gamma-aminobutyric acid receptor subunit alpha-3/beta-3/gamma-2; experiment: In vitro displacement of [3H]Ro-151788 from human GABA-A receptor alpha-3-beta-3-gamma-2 subunits expressed in L(tk-) cells; in short: as §1

Structure (SMILES)	Ki [1] [nM]	Ki [2] [nM]	Ki [3] [nM]
O=c1c2c([nH]n1-c1ccc(Cl)cc1)C1CCCC1N=C2 (stereo not drawn) [2-(4-Chloro-phenyl)-2,5a,6,7,8,8a-hexahydro-5H-cyclopenta[b]pyrazolo[3,4-d]pyridin-3-one]	1.1		
O=c1c2c([nH]n1-c1ccc(Cl)cc1)C1CCCCCC1N=C2 (stereo not drawn) [2-(4-Chloro-phenyl)-2,5a,6,7,8,9,10,10a-octahydro-5H-1,2,5-triaza-cyclohepta[e]inden-3-one]		1.1	
O=c1c2c([nH]n1-c1ccc(Cl)cc1)C1CN(CC3CC3)CCC1N=C2 (stereo not drawn) [2-(4-Chloro-phenyl)-8-cyclopropylmethyl-2,5,5a,6,7,8,9,9a-octahydro-pyrazolo[4,3-c][1,6]naphthyridin-3-one]	7.5		
O=c1c2cnc3c(c2[nH]n1-c1ccc(OC2CC2)cc1)CCCC3 [2-(4-Cyclopropoxy-phenyl)-2,5,6,7,8,9-hexahydro-pyrazolo[4,3-c]quinolin-3-one]		1.1	2.2
O=c1c2cnc3c(c2[nH]n1-c1ccc(OC(F)F)cc1)CCCC3 [2-(4-Difluoromethoxy-phenyl)-2,5,6,7,8,9-hexahydro-pyrazolo[4,3-c]quinolin-3-one]	2.3	1	
O=c1c2cnc3c(c2[nH]n1-c1ccc(OC(F)(F)F)cc1)CCCC3 [2-(4-Trifluoromethoxy-phenyl)-2,5,6,7,8,9-hexahydro-pyrazolo[4,3-c]quinolin-3-one]		7.3	
